High-throughput results deposited in PubChem BioAssay by several laboratories.
Shown are actives, neighbours in structure and some others; about 2% of the full set was active somewhere.
NTR1 ag: agonists of human neurotensin receptor NTR1; NTR1-U2OS beta-arrestin-GFP spot imaging, agonist mode; activation, % at 20 µM; 330,000 compounds, 0.17% hits; AID 493036;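 active = activation at or above 40% of the spot to cytoplasm intensity ratio, with at least 20 cells analyzed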
TAG inh: reduces triacylglycerol accumulation in H9c2 cells; Nile Red lipid (TAG) fluorescence; cells loaded with 200 µM oleic acid; AID 651582; 230,000 compounds, 0.66% hits; inhibition, % at 12.5 µM;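 active = pattern-corrected inhibition of lipid staining of at least 50% with the nuclear-stain viability signal not falling by more than 50%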
GRK2 inh: human GRK2 inhibition via aptamer displacement. inhibition of aptamer binding, % at 10 µM. 330,000 compounds, 0.59% hits. P25098. bead flow cytometry, FAM-aptamer displacement from GRK2. AID 488847;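 active = inhibition of aptamer binding above 40%, roughly 3 SD of noise, on plates passing a quality check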;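 also: median bead fluorescence of bound FAM aptamer so fluorescent compounds give negative values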
Hep lipid drop: modulators of hepatic lipid droplet formation; inhibition, % at 6.5 µM; AML12 mouse hepatocytes, oleate lipid droplets, BODIPY imaging; AID 1656; 240,000 compounds, 0.4% hits;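 active = lipid droplet intensity inhibited by at least 50%, with more than 500 cells counted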
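Technique: fluorescence imaging, 20x objective, two fields per well / Assay system: AML12 hepatocytes (mouse) / Measure: % inhibition of lipid droplet signal / Doses: 6.5 µM single-point dosing / Incubation: overnight exposure / Reagent: 100 µM oleic acid challenge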
Arrestin-AP2 inh: blocks beta-arrestin peptide binding to AP2 adaptin; AID 504490; inhibition, % at 10 µM; FITC-arrestin peptide / GST-AP2 beads, flow cytometry; AP2 beta2 appendage carries R879A mutation; 340,000 compounds, 0.31% hits;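 active = inhibition above a set limit, near 3 SD of compounds lacking own fluorescence, cut at about 54% in these data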
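System: GST-tagged AP2 beta2-adaptin appendage (R879A) on 4 µm glutathione beads / Reagent: FITC-arrestin peptide, 50 nM / Detection: HyperCyt-sampled flow cytometry, FL1 channel, ex 488/em 535 nm / Timing: 12 min plus 1 h, RT / Buffer or medium: PBS plus Tween 20 (0.05%) and BSA (0.1%)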
B2AR ag: human beta-2 adrenergic receptor agonism by FAP; Am2.2-beta2AR cells, FAP receptor internalization, flow cytometry; 340,000 compounds, 0.43% hits; P07550; response, % (no concentration beside the values); AID 504454;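 active = response above a set limit, near 3 SD of response in nonfluorescent compounds, cut at about 42% in these data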
Target sequence (P07550 whole entry, looked up): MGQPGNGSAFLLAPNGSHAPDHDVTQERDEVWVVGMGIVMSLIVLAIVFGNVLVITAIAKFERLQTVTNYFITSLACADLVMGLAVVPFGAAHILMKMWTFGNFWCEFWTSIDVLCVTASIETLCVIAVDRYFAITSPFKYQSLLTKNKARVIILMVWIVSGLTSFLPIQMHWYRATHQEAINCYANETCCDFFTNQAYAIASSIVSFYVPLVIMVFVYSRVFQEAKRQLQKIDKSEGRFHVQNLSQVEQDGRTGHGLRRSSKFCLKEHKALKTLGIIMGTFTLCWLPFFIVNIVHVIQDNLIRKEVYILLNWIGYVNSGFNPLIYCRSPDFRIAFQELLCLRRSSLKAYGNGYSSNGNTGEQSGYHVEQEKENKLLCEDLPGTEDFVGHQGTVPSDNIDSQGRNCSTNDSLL
Arr-AP2 CP1: blocks beta-arrestin peptide binding to human AP2; shares compounds with Arrestin-AP2 inh; GST-AP2 beads, FITC arrestin peptide binding, flow cytometry; GST-fused beta2-adaptin appendage, R879A mutant; inhibition, % at 10 µM; 1,300 compounds, 2% hits; AID 504908;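 active = inhibition above a set limit, roughly 3 SD of non-fluorescent compound noise, cut at about 38% in these data; inactive = inhibition at or below that limit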;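 also: loss of bead fluorescence from 50 nM FITC arrestin peptide bound to appendage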
GST-FITC bead: counter-screen for beta-arrestin AP2 inhibitors: GST-GSH bead binding; GST-fluorescein binding to GSH beads, fluorescence; shares compounds with Arrestin-AP2 inh; inhibition, % at 10 µM; AID 588338; 1,300 compounds, 2% hits;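 active = inhibition above 50%, about 3 SD of the inhibition seen with non-fluorescent compounds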;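 also: fluorescein maleimide labelled GST captured on 4 micron glutathione beads; higher means more loss of bead fluorescence from quenching or blocked binding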
TAG conf: confirmation of triacylglycerol accumulation inhibitors; 990 compounds, 71% hits; shares compounds with TAG inh; H9c2 lipid accumulation, Nile Red fluorescence; cells loaded with 200 µM oleic acid; inhibition, % at 12.5 µM;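 active = mean inhibition across replicates of 40% or more; inactive = mean inhibition below 40%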
Each line names hits and unclear results; the compound was inactive in the other large screens (follow-up assays come after a bar, where shown); ! = a repeat was not active.

CCCCn1cnc2c(sc3nc4c(cc32)CSC(C)(C)C4)c1=O	none (no result: TAG inh)
COc1ccc(OC)c(/C=C/C(=O)OCC(=O)c2c(N)n(C)c(=O)n(C)c2=O)c1	TAG inh 56 | TAG conf inactive
COC(=O)c1ccc(NC(=O)COc2ccc(C3C(C#N)=C(N)Oc4c3ccc3ccccc43)cc2OC)cc1 (configuration not stated)	TAG inh 50 (no result: Hep lipid drop) | TAG conf inactive
COc1ccccc1/C=C(\NC(=O)c1ccccc1)C(=O)NCc1ccco1	none (no result: TAG inh)
O=C(Cc1ccccc1)NC(Nc1ccccc1)C(Cl)(Cl)Cl (configuration not stated)	none (no result: TAG inh)
Nc1ccccc1C#Cc1ccc([N+](=O)[O-])cc1	none (no result: Hep lipid drop)
O=C(CCCCC(=O)NCc1cccs1)NCc1cccs1	none
CCOCCC(=O)Nc1ccc2c(c1)c(=O)n(C)n2C/C=C/c1ccccc1	TAG inh 53 (no result: NTR1 ag, GRK2 inh, Hep lipid drop, Arrestin-AP2 inh, B2AR ag) | TAG conf 49
COc1cc2c3c(cccc3c1)C(=O)N(CCN1CCCC1)C2=O	TAG inh 117.0 (no result: NTR1 ag, GRK2 inh, Hep lipid drop, Arrestin-AP2 inh, B2AR ag) | TAG conf 109.3
COc1ccccc1N1CCN(CC(=O)Nc2cc(C)nn2-c2nc(C)cc(C)n2)CC1	TAG inh 55 (no result: NTR1 ag, GRK2 inh, Hep lipid drop) | TAG conf 56
Cc1ccc(NC(=O)CSc2nnnn2-c2ccc3c(c2)OCO3)cc1C	TAG inh 57 | TAG conf inactive
CCc1ccc([C@H]2C(C(=O)O)=C[C@@H](CC3CCCC3)N2S(=O)(=O)c2ccc(C)cc2)cc1	none (no result: Hep lipid drop)
CC1=CC(C)[C@H](/C=N/n2c(=O)[nH]c3c([nH]c4ccc(C)cc43)c2=O)C(C)C1 (some centres not stated)	none
O=C(CSc1cn[nH]n1)Nc1ccccc1F	none (no result: Hep lipid drop)
COc1cccc(CNC(=O)CCC2CCCN(Cc3cc4ccccc4o3)C2)c1 (configuration not stated)	none
Cc1ccc(C2=NCCn3c2c2ccccc2[n+]3[O-])cc1	none (no result: Hep lipid drop)
Cc1ccc(/C(COc2ccccc2O)=N\O)cc1	Arrestin-AP2 inh 56.6 (no result: TAG inh) | Arr-AP2 CP1 inactive | GST-FITC bead inactive
Cc1ccc(Cl)cc1-c1cc(C(=O)NCc2ccc(C(F)(F)F)cc2)[nH]n1	none (no result: NTR1 ag, GRK2 inh, Hep lipid drop, Arrestin-AP2 inh, B2AR ag)
Cn1c2ccccc2c2c(C(=O)N3CCN(C(=O)c4ccco4)CC3)cn(C3CCCCC3)c(=O)c21	TAG inh 50 | TAG conf inactive
CC1CCc2sc(C(=O)NNC(=S)NC3CC3)cc2C1 (configuration not stated)	none
O=C(N/N=C/c1ccco1)c1cc(-c2ccc3ccccc3c2)n[nH]1	Arrestin-AP2 inh 56 | Arr-AP2 CP1 inactive | GST-FITC bead inactive
OCCCn1c(C2CCCN2c2nc(-c3ccc(Cl)cc3)cs2)nc2cc(Cl)c(Cl)cc21 (configuration not stated)	none (no result: Hep lipid drop)
Cc1cccc(NC(=O)c2nc[nH]c2C(=O)Nc2cccc(C)c2)c1	none
Clc1ccc(-c2csc(N/N=C/c3ccc4c(c3)OCO4)n2)cc1	Arrestin-AP2 inh 79.1 | Arr-AP2 CP1 inactive | GST-FITC bead inactive
Nc1c(Cl)cc(-c2csc(N3CCCC3c3nc4cc(Cl)c(Cl)cc4n3CCCO)n2)cc1Cl (configuration not stated)	TAG inh 71.4 (no result: Hep lipid drop) | TAG conf 79.2
COc1ccc(Nc2nc(-c3ccccc3)nc3ccccc23)cc1S(=O)(=O)N1CCOCC1	none
COc1ccc(-c2cc(C(F)(F)F)n3nc(C(N)=O)cc3n2)cc1	none (no result: NTR1 ag, GRK2 inh, Hep lipid drop, Arrestin-AP2 inh, B2AR ag)
CC(C)N(C(=O)[C@H]1C[C@H](CC(=O)NCc2cccc(C(F)(F)F)c2)C(=O)N2CCc3c([nH]c4ccc(Cl)cc34)[C@]12C)C(C)C	TAG inh 56.5 (no result: Hep lipid drop) | TAG conf 82.0
Cc1cc2nc3ccc(N(C)C)cc3nc2cc1N	Arrestin-AP2 inh 64.3 (no result: Hep lipid drop) | Arr-AP2 CP1 44.3 | GST-FITC bead inactive
